Hits are enriched below; roughly 3.5% of the tested compounds scored in any of these assays.
MrgX1 antagonist = antagonists of human MrgX1 receptor. AID 588676. Q96LB2. MRGX1-HEK293 calcium flux, Fluo-4, BAM8-22 antagonism; stronger effect = lower value. B-score at 10 µM. hit rate 1.3% among 310,000;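 active = calcium-response B-score plate-corrected more than 3 library SD below zero, starting fluorescence within 5 deviations, no agonist response on first addition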;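 also: peak minus trough fluorescence over baseline after final BAM8-22 challenge near maximal dose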
Target sequence (Q96LB2 whole entry, looked up): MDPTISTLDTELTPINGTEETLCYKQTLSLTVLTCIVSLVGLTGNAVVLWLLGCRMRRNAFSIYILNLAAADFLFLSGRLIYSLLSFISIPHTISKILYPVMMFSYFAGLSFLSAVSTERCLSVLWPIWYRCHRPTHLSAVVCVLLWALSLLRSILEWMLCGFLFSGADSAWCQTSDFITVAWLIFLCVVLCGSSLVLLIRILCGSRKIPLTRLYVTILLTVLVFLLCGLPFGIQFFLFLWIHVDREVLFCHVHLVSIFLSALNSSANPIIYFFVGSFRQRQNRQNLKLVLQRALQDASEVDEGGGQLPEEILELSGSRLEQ
MrgX1 PAM = human MrgX1 positive allosteric modulation, primary screen | Q96LB2 | MrgX1-HEK293, Fluo-4 calcium flux, FDSS; stronger effect = higher value | B-score at 10 µM | hit rate 0.63% among 310,000;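 active = plate-corrected calcium response at least 3 library SD above typical, normal starting fluorescence, not activating the receptor alone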;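 also: compound read alongside a low EC10 to EC30 dose of BAM8-22 agonist; peak minus trough fluorescence over baseline measured at the second addition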
RGS4 act = potentiators or activators of RGS4. HEK293 M3R/inducible RGS4, carbachol calcium flux Fluo4; stronger effect = lower value. B-score at 10 µM. hit rate 0.92% among 310,000. AID 463111;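 active = B-score of the integrated calcium signal more than 4 SD below the library mean, with starting fluorescence not abnormally high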;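 also: negative B-score means reduced calcium response which marks RGS4 activation or potentiation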
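Test system: HEK293 cells with stable M3R and inducible RGS4; also added: carbachol at ECmax as muscarinic agonist stimulus; schedule: dye loading 30 min 37 °C, buffer rest 30 min RT; technique: kinetic calcium fluorescence imaging with Fluo4-AM dye, 2 µM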
MrgX1 ag = human MrgX1 receptor agonism, primary screen; MrgX1-HEK293 cells, Fluo-4 calcium fluorescence, agonist mode; stronger effect = higher value; B-score at 10 µM; AID 588627; Q96LB2; hit rate 0.44% among 310,000;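 active = calcium response B-score plate-corrected fluorescence ratio at least 3 library SD, with starting fluorescence B-score inside 5 SD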
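Test system: HEK293 cells stably expressing human MrgX1 receptor; Input: fifteen thousand cells per well; Dosing: compound delivered in addition one of three; Schedule: overnight seeding, then 1 h dark dye loading; Technique: Fluo-4 NW calcium fluorescence; Measure: B-scored fluorescence response ratio; Controls: positive and negative controls per plate.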
RGS4 block = human RGS4 inhibition; HEK293 M3R/RGS4 inducible, Fluo-4 calcium flux; stronger effect = higher value; triggered by carbachol at its EC20; P49798; B-score at 10 µM; hit rate 0.45% among 310,000;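 active = B-score, a plate-corrected calcium signal, over three deviations above library mean, with baseline fluorescence within five deviations of library mean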;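 also: RGS4 expression induced by doxycycline in cells with stable M3 receptor; B-score is computed from the integrated fluorescence ratio over baseline after carbachol; higher B-score means a larger calcium signal and so more RGS4 inhibition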
Target sequence (P49798 whole entry, looked up): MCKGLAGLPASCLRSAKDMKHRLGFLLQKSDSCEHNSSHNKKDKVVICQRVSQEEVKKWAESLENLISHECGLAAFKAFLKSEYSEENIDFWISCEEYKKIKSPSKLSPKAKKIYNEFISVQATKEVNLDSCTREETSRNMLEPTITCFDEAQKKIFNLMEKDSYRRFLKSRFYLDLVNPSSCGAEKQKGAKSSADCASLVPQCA
RGS4 block valid = RGS4 inhibitor validation | shares compounds with RGS4 block | HEK293 M3R/RGS4, carbachol calcium Fluo-4 fluorescence; carbachol added at its EC20; 0 = buffer wells, 100 = carbachol control | calcium response, % at 10 µM | hit rate 65% among 1,700 | AID 492999;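 active = duplicate-averaged calcium response above the buffer-only control mean plus 5 SD of those controls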;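 also: integrated fluorescence ratio F max minus min over baseline F0; higher response in RGS4-induced cells means RGS4 inhibition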
M3R Ca ctr = checks RGS4 inhibitor effects in non-induced HEK293 M3R cells. shares compounds with RGS4 block. carbachol calcium Fluo-4; submaximal (EC20) carbachol stimulus; buffer wells 0%, carbachol control wells 100%. activity (percent), % at 10 µM. hit rate 20% among 1,900. AID 493000; call rule not given here;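 also: RGS4 induction absent so cells express M3R without RGS4; higher means more calcium signal and flags a non-specific hit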
RGS4 inh ctr2 = second counter-screen for RGS4 inhibitors: non-induced cells without carbachol | shares compounds with RGS4 block | HEK293 M3R/RGS4 non-induced, Fluo-4 calcium, no carbachol; normalised: buffer wells 0%, carbachol wells 100% | calcium response (agonist-mode artifact), % at 10 µM | hit rate 22% among 1,900;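 active = duplicate-averaged calcium rise in uninduced cells above buffer wells' mean plus 5 SD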
Each line names hits and unclear results; the compound was inactive in the other large screens (follow-up assays come after a bar, where shown).

O=C(NCCNC(=O)c1cc(Cl)ccc1Cl)c1ccco1	none
Cc1ccc(-c2nn(-c3ccccc3)c3[nH]c(=O)c(CNCc4ccccc4)cc23)cc1	RGS4 block 7.01 | RGS4 block valid 19.0% | M3R Ca ctr inactive | RGS4 inh ctr2 18.5%
CCOC(=O)[C@@H]1[C@H]2COc3ccccc3[C@@H]2N2C(=O)N(c3ccccc3)C(=O)[C@@]12C	none | RGS4 block valid inactive | M3R Ca ctr inactive | RGS4 inh ctr2 inactive
O=C(Nc1cc(C(F)(F)F)ccc1N1CCOCC1)c1n[nH]c(=O)c2ccccc12	RGS4 block 7.55 | RGS4 block valid 23.5% | M3R Ca ctr inactive | RGS4 inh ctr2 inactive
O=[N+]([O-])c1c(NCCCO)cc(Sc2nc3ccccc3s2)c2nonc12	RGS4 block 4.7 | RGS4 block valid 9.5% | M3R Ca ctr inactive | RGS4 inh ctr2 150%
CCN(CC)CCN(C(=O)c1ccc2c(c1)CCCC2)c1nc2cc(OC)c(OC)cc2s1	RGS4 block 5.3 | RGS4 block valid inactive | M3R Ca ctr inactive | RGS4 inh ctr2 inactive
COc1cc(/C=C2/C(=O)NN(c3ccc(C)c(Cl)c3)C2=O)cc([N+](=O)[O-])c1O	none
O=C1NC(=O)/C(=C\c2ccc(OCc3cccc([N+](=O)[O-])c3)cc2)N1	none
CN=c1sc(C(=O)Nc2cccc(Cl)c2)cc(=O)n1C	RGS4 block 27.8 | RGS4 block valid 14.5% | M3R Ca ctr inactive | RGS4 inh ctr2 23.0%
O=C(/C=C/c1ccccn1)c1cc(Cl)cc(Cl)c1O	RGS4 block 15 | RGS4 block valid 26% | M3R Ca ctr 64% | RGS4 inh ctr2 inactive
O=[N+]([O-])/C=C\c1ccc(N2CCCC2)c(F)c1	RGS4 block 36 (no result: MrgX1 antagonist, MrgX1 PAM, MrgX1 ag) | RGS4 block valid 34% | M3R Ca ctr inactive | RGS4 inh ctr2 75%
O=S(=O)(c1cccc2cccnc12)N1CCCCC1	none
Cc1cc(C)cc(NC(N)=S)c1	none
Cc1cccc2cc(C(c3nnnn3C(C)(C)C)N(Cc3ccco3)CC3CCCO3)c(=O)[nH]c12 (stereo not given)	none | RGS4 block valid inactive | M3R Ca ctr inactive | RGS4 inh ctr2 inactive
CCOC(=O)C1CCCN(C(=O)c2cnn3c(C(F)(F)F)cc(-c4ccccc4)nc23)C1 (stereo not given)	none
CN(C)C(/C=C/Nc1ccc(F)cc1)=C(C#N)C#N	none
O=C(/C=C/c1ccc(F)cc1)Nc1ccc(S(=O)(=O)Nc2ncccn2)cc1	none | RGS4 block valid inactive | M3R Ca ctr inactive | RGS4 inh ctr2 29%
COc1ccc(C2C(C#N)=C(N)OC3=C2C(=O)CC(C)(C)C3)c([N+](=O)[O-])c1OC (stereo not given)	none
O=C(NNC(=S)Nc1ccc(Cl)cc1Cl)c1ccc(N2CCOCC2)c([N+](=O)[O-])c1	RGS4 block 5.2 | RGS4 block valid 9.5% | M3R Ca ctr 33.5% | RGS4 inh ctr2 inactive
Cc1ccc(C2=CC(c3ccccc3)n3ncnc3N2)cc1 (stereo not given)	none
N#Cc1c(NC(=O)C2CC=CCC2C(=O)O)sc2c1CCCCCC2 (stereo not given)	RGS4 block 5 | RGS4 block valid 20% | M3R Ca ctr inactive | RGS4 inh ctr2 inactive
COc1ccc(-c2csc(NC(C)c3nc4cc(Cl)c(N5CCCCC5)cc4n3CCOCCO)n2)cc1 (stereo not given)	none | RGS4 block valid inactive | M3R Ca ctr inactive | RGS4 inh ctr2 inactive
NC(=O)NC1CCCc2c1[nH]c1ccc(Cl)cc21 (stereo not given)	RGS4 block 5.3 | RGS4 block valid 8.5% | M3R Ca ctr inactive | RGS4 inh ctr2 inactive
O=c1[nH]c2ccc(NC(=S)Nc3ccc(Cl)cc3)cc2[nH]1	none
CC1(C)CC(=O)c2sc(NS(=O)(=O)c3ccc(Cl)cc3)nc2C1	none
CCn1nc(NS(=O)(=O)c2ccc([N+](=O)[O-])cc2)c2cc3ccccc3nc21	none | M3R Ca ctr inactive | RGS4 inh ctr2 inactive
COc1cc(CNCc2cccs2)ccc1OCc1cccs1	none
O=C1COc2ccc(C(=O)CCl)cc2N1	RGS4 block 12.7 | RGS4 block valid 65.5% | M3R Ca ctr 58.0% | RGS4 inh ctr2 9.5%
O=C1C2CCCCN2C(=O)N1CCCCN1CCN(c2cccc(Br)c2)CC1 (stereo not given)	none
CCOc1ccc(-c2nnc(Nc3ccc(OC)c(C(=O)N4CCCCC4)c3)c3ccccc23)cc1	none | RGS4 block valid inactive | M3R Ca ctr inactive | RGS4 inh ctr2 inactive
CCOc1ccc(NC(=O)CN(C)C(=O)Cc2c(C)nc3ccccc3c2C)cc1OCC	none
c1ccc(Nc2nc(N3CCCC3)nc(N3CCCC3)n2)cc1	none
CCOC(=O)/C(C#N)=C/c1cn(CCC(=O)O)nc1-c1cccc(Br)c1	none | M3R Ca ctr inactive | RGS4 inh ctr2 inactive
CC(=N\Nc1ccccc1)/C(=N/O)C(=O)Nc1ccccc1	none | M3R Ca ctr inactive | RGS4 inh ctr2 inactive
CCCC(=O)N(C1CC(C)C(C#N)(C#N)C1(C#N)C#N)N(C)C (stereo not given)	RGS4 block 7.7 | RGS4 block valid 30% | M3R Ca ctr inactive | RGS4 inh ctr2 22%
O=c1c(Cl)c(N2CCC3(CC2)OCCO3)cnn1C12CC3CC(CC(C3)C1)C2	none
CCc1ccc2[nH]c(C(=O)N(C)c3ccc(F)cc3F)cc2c1	none
COc1ccc(Cl)cc1NC(=O)c1cc(-c2cc(C)ccc2O)n[nH]1	none | RGS4 block valid inactive | M3R Ca ctr inactive | RGS4 inh ctr2 inactive
Cc1ccc(/C=C/C(=O)N2CCN(c3ncccn3)CC2)o1	RGS4 block 14 | RGS4 block valid 17% | M3R Ca ctr inactive | RGS4 inh ctr2 inactive
c1ccc(Nc2nc(N3CCCCC3)nc(N3CCCCC3)n2)cc1	RGS4 block 5.18 | RGS4 block valid 26.5% | M3R Ca ctr inactive | RGS4 inh ctr2 inactive
Cc1cc(Cl)n2c(nc3ccccc32)c1C#N	RGS4 block 11.1 (no result: MrgX1 antagonist, MrgX1 PAM, MrgX1 ag) | RGS4 block valid 31.0% | M3R Ca ctr inactive | RGS4 inh ctr2 10.0%
O=C1CC(NS(=O)(=O)c2ccc([N+](=O)[O-])cc2)CN1c1ccc(Cl)cc1 (stereo not given)	none
